In assay [1] the test system is diabetic NSG RIP-DTR mice engrafted with human islets. In kind it is in vivo, mouse. The following applies: Donor 5 study; low dose 50 µg/kg sc twice daily.
Assay [2] has the same test system. The assay can be described thus: Body weight of human islet-engrafted mice. The following applies: 50, 150, 500 µg/kg sc twice daily. The assay is classed as in vivo, mouse. A digest of the protocol: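 Male NSG RIP-DTR mice, 8–12 weeks old, made diabetic by diphtheria toxin ablation of mouse beta cells and engrafted with a marginal mass of human islets from a single donor. Randomized into four groups: vehicle or test compound at 50, 150 or 500 µg/kg/injection, given sc twice daily until removal of the graft-bearing kidney at ~4 weeks post-transplant. Body weights followed over the study.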

In assay [3] the test system is human islets engrafted in NSG RIP-DTR mice. Kind of assay: Plasma human insulin. In kind it is in vivo, mouse. The settings on record: 2 weeks post-transplant.
Assay [4] relates to diabetic NSG RIP-DTR mice engrafted with human islets. Kind of assay: Glucose tolerance test. In kind it is in vivo, mouse. The following applies: for GTT vs controls: Donor 3 study. A digest of the protocol:
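Human islet-engrafted diabetic NSG RIP-DTR mice on twice-daily sc vehicle or test compound were fasted 5–6 hours. Glucose (2.0 g/kg body weight) was injected ip, and blood glucose was measured afterwards.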

The subject of assay [5] is human beta cells in islet grafts. The assay can be described thus: TUNEL assay of human beta-cell apoptosis in recovered islet grafts. The assay is classed as in vivo. A digest of the protocol:
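Recovered human islet grafts were taken on days 29, 32 and 21 for the Donor 3, 4 and 5 studies, at the end of twice-daily sc dosing. Sections were co-stained for insulin and TUNEL-labelled following the kit instructions. Cells were visualized by fluorescence microscopy and counted, and results expressed as percent TUNEL-positive beta cells.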

Assay [6] relates to human beta and alpha cells in islet grafts. Kind of assay: Total beta- and alpha-cell counts in human islet grafts. In kind it is in vivo. The following applies: Donor 5 study. A digest of the protocol:
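After twice-daily sc dosing, the graft-bearing kidney was removed. For the Donor 5 study, grafts were recovered on day 21. Whole-section images were taken from the outer graft edge with a motorized-stage fluorescence microscope and stitched, and total insulin+ and glucagon+ cells were counted.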

The test system of assay [7] is INS-1 rat pancreatic beta-cell line. The settings on record: in vitro; cited from earlier work.
The test system of the next assay is patients with T2D. The settings on record: cited from earlier work.
Where [8] appears, read: high dose 500 µg/kg sc twice daily.
Setting [9] is: low dose 50 µg/kg sc twice daily, n=3 or 4.
Where [10] appears, read: medium dose 150 µg/kg sc twice daily.

Regarding lixisenatide, the blood glucose in assay [1] was ~ 400 mg/dL. The “body weight change between transplant and nephrectomy” value in assay [2] (Donor 1 study) was “all mice lost significant weight between the time of transplant and nephrectomy, except the medium-dose group”; in assay [2] (Donor 3 and 4 studies), “no significant change in body weight”. For the same substance, the “stimulation index (ratio of stimulated to fasting human insulin) vs control” value is on record as “significantly increased compared to controls” in assay [3] (high dose 500 µg/kg, Donor 3 and 4 studies); “significantly increased compared to controls” in assay [3] (medium dose 150 µg/kg, Donor 1, 3 and 4 studies). The GTT vs controls result in assay [4] (high dose 500 µg/kg (P<0.05)) and in assay [4] (medium dose 150 µg/kg (P<0.01)) was “significant differences from controls” each time. Besides, the “GTT vs control group” value in assay [4] (Donor 4 study, low dose 50 µg/kg (P<0.05)) was “significant differences from the control group”. Further, in assay [5] (TUNEL-positive beta cells, control and lixisenatide groups, Donors 3, 4, 5), the “average percent beta-cell apoptosis at the end of each study” value is reported as less than 1%. Besides, in assay [5] (grafts recovered days 29, 32, 21 (Donors 3, 4, 5), all dose groups), the “beta-cell apoptosis (TUNEL) vs control” value is on record as “no significant differences in beta-cell apoptosis”. In addition, the “numbers of alpha cells in islet graft relative to control group” value in assay [6] (setting [8]) and in assay [6] (setting [10]) was “approximately threefold higher” in each case. Besides, the “numbers of beta cells in islet graft relative to control group” value in assay [6] (setting [8]) and in assay [6] (setting [10]) was “approximately threefold higher” in each case. Further, the “alpha-cell counts in islet graft relative to control group” value in assay [6] (setting [9]) is recorded as “approximately twofold higher”. Moreover, the “beta-cell counts in islet graft relative to control group” value in assay [6] (setting [9]) was “approximately twofold higher”. Also, the “lipid- and cytokine-induced apoptosis” value in assay [7] is “protect against lipid- and cytokine-induced apoptosis”. Moreover, the “reduction in postprandial plasma glucose vs placebo” value in the assay on patients with T2D (T2D patients insufficiently controlled on metformin) is recorded as “significantly greater reduction in postprandial plasma glucose”. Further, the “glycemic control (postprandial and fasting glucose levels)” value in the assay on patients with T2D (patients with T2D, once-daily administration) is “improved glycemic control by decreasing both postprandial and fasting glucose levels”.

The values above are taken from article PMC4548726 (Diabetes, Metabolic Syndrome and Obesity: Targets and …, 2015).
